pIC50, pKi: −log10 of the molar value. Bounds are passed on as bounds.

These results are taken from ChEMBL document CHEMBL1156937, “3'-[4-Aryl-(1,2,3-triazol-1-yl)]-3'-deoxythymidine analogues as potent and selective inhibitors of human mitochondrial thymidine kinase” (J Med Chem, 2010).

One assay addresses T1, Thymidine kinase (Human alphaherpesvirus 1, UniProt Q9QNF7).
T1 sequence (Q9QNF7 whole entry): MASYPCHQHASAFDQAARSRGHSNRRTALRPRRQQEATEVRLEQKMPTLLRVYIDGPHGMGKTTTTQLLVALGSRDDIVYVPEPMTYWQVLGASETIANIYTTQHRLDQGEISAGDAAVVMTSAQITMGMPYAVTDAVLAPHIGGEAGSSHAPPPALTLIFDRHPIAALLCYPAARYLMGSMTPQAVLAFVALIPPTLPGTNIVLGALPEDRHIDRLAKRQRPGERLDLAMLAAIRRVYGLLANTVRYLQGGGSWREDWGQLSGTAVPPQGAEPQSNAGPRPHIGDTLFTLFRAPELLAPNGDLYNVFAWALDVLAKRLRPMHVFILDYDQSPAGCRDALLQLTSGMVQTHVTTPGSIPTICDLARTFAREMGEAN
The assay can be described thus: Inhibition of HSV1 thymidine kinase assessed as inhibition of [methyl-3H]dThd phosphorylation after 30 mins by scintillation counting. The procedure, abridged:
(§1)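 Recombinant enzyme in 50 mM Tris/HCl pH 8.0, 2.5 mM MgCl2, 10 mM DTT, 0.5 mM CHAPS, 3 mg/mL BSA, 2.5 mM ATP and 1 μM [methyl-3H]dThd. Inhibitor at 5-fold dilutions; 37 °C for 30 min, within the linear range. Reaction spotted on DE-81 filter disks, which were washed in 1 mM ammonium formate, water and ethanol. Radioactivity counted by scintillation. IC50 is the concentration halving dThd phosphorylation.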

The target in assay [1] is T2, Thymidine kinase, cytosolic (Homo sapiens, UniProt P04183).
T2 sequence (P04183 whole entry): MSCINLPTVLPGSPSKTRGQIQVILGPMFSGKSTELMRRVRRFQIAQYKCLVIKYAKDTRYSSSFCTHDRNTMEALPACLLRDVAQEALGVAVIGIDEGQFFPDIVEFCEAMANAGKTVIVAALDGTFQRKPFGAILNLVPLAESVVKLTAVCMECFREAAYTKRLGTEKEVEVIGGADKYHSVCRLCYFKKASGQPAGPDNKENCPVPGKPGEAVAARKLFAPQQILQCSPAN
Description: Inhibition of human recombinant cytosolic thymidine kinase 1 assessed as inhibition of [methyl-3H]dThd phosphorylation after 30 mins by scintillation counting. In outline: as §1

Assay [2] has as its target T3, Thymidine kinase 2, mitochondrial (Homo sapiens, UniProt O00142).
T3 sequence (O00142 whole entry): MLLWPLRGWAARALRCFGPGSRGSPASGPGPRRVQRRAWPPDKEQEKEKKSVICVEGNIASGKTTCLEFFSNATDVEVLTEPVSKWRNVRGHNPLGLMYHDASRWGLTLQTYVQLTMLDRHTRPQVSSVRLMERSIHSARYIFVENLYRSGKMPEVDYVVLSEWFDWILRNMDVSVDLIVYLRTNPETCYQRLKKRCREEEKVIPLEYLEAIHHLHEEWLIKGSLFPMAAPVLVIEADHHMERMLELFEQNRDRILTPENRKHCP
The assay can be described thus: Inhibition of human recombinant mitochondrial thymidine kinase 2 assessed as inhibition of [methyl-3H]dThd phosphorylation after 30 mins by scintillation counting. In outline: as §1

The nature of assay [3]: Inhibition of Varicella zoster virus thymidine kinase assessed as inhibition of [methyl-3H]dThd phosphorylation after 30 mins by scintillation counting. More on the design: species or system Human alphaherpesvirus 3. In outline:
as §1

The next assay has as its target T4, Deoxynucleoside kinase (Drosophila melanogaster, UniProt Q9XZT6).
T4 sequence (Q9XZT6 whole entry): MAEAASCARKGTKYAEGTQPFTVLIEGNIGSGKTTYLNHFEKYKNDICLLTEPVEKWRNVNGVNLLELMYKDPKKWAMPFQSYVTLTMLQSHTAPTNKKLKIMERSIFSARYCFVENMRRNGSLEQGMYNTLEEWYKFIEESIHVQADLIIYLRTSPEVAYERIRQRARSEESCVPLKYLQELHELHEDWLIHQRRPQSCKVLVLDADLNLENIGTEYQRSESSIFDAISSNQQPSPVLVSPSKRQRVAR
Description: Inhibition of Drosophila melanogaster multifunctional deoxynucleoside kinase assessed as inhibition of [methyl-3H]dThd phosphorylation after 30 mins by scintillation counting. In outline: as §1

For another assay, the species on record is Homo sapiens. The assay can be described thus: Selectivity ratio of IC50 for human recombinant cytosolic thymidine kinase 1 to IC50 for human recombinant mitochondrial thymidine kinase 2.
The target in assay [4] is T3, Thymidine kinase 2, mitochondrial. Description: Inhibition of thymidine kinase 2.
For assay [5] the target is unchanged. Description: Competitive inhibition of human recombinant mitochondrial thymidine kinase 2 using ATP as substrate by Lineweaver-Burke plotting. The following applies: in the assay text read “using thymidine as substrate” for “using ATP as substrate”. In outline: (§2)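 Purified recombinant TK-2 in the same radiometric filter-binding assay. For dThd-varied kinetics, dThd was 0.4–5 μM with ATP saturating at 2.5 mM. For ATP-varied kinetics, ATP was 5–100 μM with dThd saturating at 20 μM. Km, Ki and inhibition mode were derived from Lineweaver-Burk plots.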

For assay [6] the target is unchanged. Description: Uncompetitive inhibition of human recombinant mitochondrial thymidine kinase 2 using thymidine as substrate by Lineweaver-Burke plotting. The following applies: in the assay text read “using ATP as substrate” for “using thymidine as substrate”. The procedure, abridged:
as §2

Regarding `Cc1cn([C@H]2C[C@H](n3cc(-c4ccccc4)nn3)[C@@H](CO)O2)c(=O)[nH]c1=O`, the pIC50 at Thymidine kinase is 4.55; in assay [1], 4.27; in assay [2], 6.49; in [3] it was 5.60; at Deoxynucleoside kinase it was 5.66.

Regarding `O=c1[nH]c(=O)n([C@H]2C[C@H](n3cc(-c4ccccc4)nn3)[C@@H](CO)O2)cc1/C=C/Br`, the pIC50 on Thymidine kinase is 4.44; in assay [1] it was less than 3.30; in assay [2], 6.60; in assay [3], 5.43; on Deoxynucleoside kinase it was 5.54.

For `Cc1cn([C@H]2C[C@H](n3cc(CC4CCCC4)nn3)[C@@H](CO)O2)c(=O)[nH]c1=O`, the pIC50 is 4.32 at Thymidine kinase; 3.75 in assay [1]; 6.82 in [2]; 5.51 in assay [3]; 5.52 at Deoxynucleoside kinase.

As for `Cc1cn([C@H]2C[C@H](n3cc(-c4ccc(Cl)c(Cl)c4)nn3)[C@@H](CO)O2)c(=O)[nH]c1=O`, the pIC50 on Thymidine kinase is 4.52; in assay [1] it was 4.12; in [2], 7.38; in [3], 5.57; at Deoxynucleoside kinase it was 6.00.

On to `Cc1cn([C@H]2C[C@H](NC(=S)Nc3ccc(Cl)c(C(F)(F)F)c3)[C@@H](CO)O2)c(=O)[nH]c1=O`, for which the figures for the pIC50 in assay [1] and in assay [2] were 3.50 and 6.82, respectively. Further, in the assay listed under Homo sapiens, the Ratio IC50 was determined as 2100.

With `Cc1cn([C@H]2C[C@H](n3nncc3-c3ccccc3)[C@@H](CO)O2)c(=O)[nH]c1=O`, the pIC50 was 3.35 at Thymidine kinase; no more than 3.30 in assay [1]; 5.96 in [2]; 4.72 in assay [3]; 4.77 at Deoxynucleoside kinase.

On to `CNC(=O)c1ccc(C(OCCCCCCCCn2cc(C)c(=O)[nH]c2=O)(c2ccccc2)c2ccccc2)cc1`, for which the pIC50 in [4] was 6.40.

Take `CCCCc1cn([C@H]2C[C@H](n3cc(C)c(=O)[nH]c3=O)O[C@@H]2CO)nn1`: the pIC50 on Thymidine kinase is 4.02; in [1] it was 3.44; in assay [2] it was 6.64; in assay [3], 5.37; at Deoxynucleoside kinase, 5.39.

In the case of `Cc1cn([C@H]2C[C@H](n3cc(-c4ccc(Cl)cc4)nn3)[C@@H](CO)O2)c(=O)[nH]c1=O`, the negative logarithm of the IC50 (pIC50) on Thymidine kinase was 4.57; in assay [1] it was 4.15; in [2] it was 7.34; in assay [3], 5.48; on Deoxynucleoside kinase, 5.74.

Turning to `Cc1cn([C@H]2C[C@H](n3cc(-c4ccccn4)nn3)[C@@H](CO)O2)c(=O)[nH]c1=O`, the negative logarithm of the IC50 (pIC50) at Thymidine kinase is 4.34; in assay [1], 3.50; in [2], 5.89; in assay [3], 5.51; at Deoxynucleoside kinase, 5.42.

Regarding `O=c1[nH]c(=O)n([C@@H]2O[C@H](CO)[C@@H](O)C2O)cc1/C=C/Br` (single isomer, unassigned) [SORIVUDINE], the pKi in assay [4] is 4.98.

As for `Cc1cn([C@H]2C[C@H](n3nncc3-c3ccc(Cl)cc3)[C@@H](CO)O2)c(=O)[nH]c1=O`, the pIC50 at Thymidine kinase is 3.41; in [1], 3.96; in assay [2] it was 5.40; at Deoxynucleoside kinase, 4.52.

Take `Cc1cn([C@H]2C[C@H](n3cc(Cc4ccccc4)nn3)[C@@H](CO)O2)c(=O)[nH]c1=O`: the pIC50 was 3.80 at Thymidine kinase; 3.50 in [1]; 6.52 in [2]; 5.19 in [3]; 5.41 at Deoxynucleoside kinase.

With `Cc1cn([C@H]2C[C@H](NC(=S)Nc3ccc(Cl)c(C(F)(F)F)c3)[C@@H](COC(c3ccccc3)(c3ccccc3)c3ccccc3)O2)c(=O)[nH]c1=O`, the negative logarithm of the IC50 (pIC50) (at Thymidine kinase; in assay [1]; in assay [2]; in assay [3]; at Deoxynucleoside kinase) was less than 3.30 throughout.

`Cc1cn([C@H]2C[C@H](n3ccnn3)[C@@H](CO)O2)c(=O)[nH]c1=O`: the pIC50 at Thymidine kinase was 3.67; in [1], no more than 3.30; in assay [2] it was 5.33; in [3] it was 4.82; on Deoxynucleoside kinase it was 4.40.

With `CCCCCC(=O)N[C@H]1C[C@H](n2cc(C)c(=O)[nH]c2=O)O[C@@H]1CO`, in assay [4], the negative-log Ki (pKi) is 6.82.

For `O=c1[nH]c(=O)n([C@H]2C[C@H](n3cc(-c4ccc(Cl)cc4)nn3)[C@@H](CO)O2)cc1/C=C/Br`, the pIC50 is 5.35 at Thymidine kinase; less than 3.30 in assay [1]; 7.44 in assay [2]; 5.77 in assay [3]; 6.34 at Deoxynucleoside kinase. In addition, the Ratio IC50 in the assay listed under Homo sapiens is greater than 14000. The pKi is 7.92 in [5] and 6.39 in assay [6].

The pIC50 is −log10 of the IC50, conventionally taken in molar units. One may read the pKi as −log10 of the Ki, conventionally taken in molar units.
